# Source: PubChem BioAssay (several laboratories)
# Shown are actives, neighbours in structure and some others; about 5.8% of the full set was active somewhere.
# 14-3-3 Bad PPI – disrupts binding of bovine 14-3-3 zeta to phospho-Bad peptide. P63103. TR-FRET 14-3-3zeta/Dy647-pBad peptide displacement, 1 h. inhibition, % at 21.7 µM. 220,000 tested, 0.71% active;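 active means inhibition above about 70%, limit read from the data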;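 further: 0% = full 14-3-3 plus peptide FRET controls and 100% = background without 14-3-3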
# WT yeast gro inh – growth inhibition of WT yeast, mitochondrial fusion screen; mitochondrial fusion phenotypic screen, WT strain; inhibition, % at 10 µM; 190,000 tested, 2.1% active; AID 1362; in the data active means inhibition above about 58%; tested in S. cerevisiae
# RBBP9 inh – inhibitors of human serine hydrolase RBBP9 | inhibition, % at 7.94 µM | O75884 | recombinant RBBP9, FP-Rh probe fluorescence polarization | 220,000 tested, 0.2% active;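 active means inhibition above the campaign mean of all tested compounds plus 3 SD, cut at about 14% in these data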;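 further: plate controls were DMSO wells with RBBP9 for no effect and wells lacking RBBP9 protein for full effect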
#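 Measured by: FP readout at 525/598 nm; material: recombinant human RBBP9; also added: Serine-hydrolase probe FP-Rh, 375 nM pre-mixing; medium: Tris buffer pH 8.0, NaCl, Pluronic; replication: one well per compound; doses: one concentration, 7.94 µM nominal, 0.794% DMSO; timing: preincubation 30 min plus labeling 45 min at 25 °C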
# KCC2 mod – modulators of human KCC2 chloride dependent transport | Q9H2X9 | KCC2 cells, thallium flux FluoZin-2 fluorescence | B-score of Tl+ flux slope (higher = more flux/activation; lower = inhibition) at 10 µM | 190,000 tested, 2.2% active;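 active means thallium flux slope and its plate-corrected score both differing from the plate sample mean at a set confidence after two filtering rounds, in either direction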;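 further: slope of fluorescence scaled to starting intensity during 10 to 20 s after thallium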
# Target sequence (Q9H2X9 whole entry, looked up): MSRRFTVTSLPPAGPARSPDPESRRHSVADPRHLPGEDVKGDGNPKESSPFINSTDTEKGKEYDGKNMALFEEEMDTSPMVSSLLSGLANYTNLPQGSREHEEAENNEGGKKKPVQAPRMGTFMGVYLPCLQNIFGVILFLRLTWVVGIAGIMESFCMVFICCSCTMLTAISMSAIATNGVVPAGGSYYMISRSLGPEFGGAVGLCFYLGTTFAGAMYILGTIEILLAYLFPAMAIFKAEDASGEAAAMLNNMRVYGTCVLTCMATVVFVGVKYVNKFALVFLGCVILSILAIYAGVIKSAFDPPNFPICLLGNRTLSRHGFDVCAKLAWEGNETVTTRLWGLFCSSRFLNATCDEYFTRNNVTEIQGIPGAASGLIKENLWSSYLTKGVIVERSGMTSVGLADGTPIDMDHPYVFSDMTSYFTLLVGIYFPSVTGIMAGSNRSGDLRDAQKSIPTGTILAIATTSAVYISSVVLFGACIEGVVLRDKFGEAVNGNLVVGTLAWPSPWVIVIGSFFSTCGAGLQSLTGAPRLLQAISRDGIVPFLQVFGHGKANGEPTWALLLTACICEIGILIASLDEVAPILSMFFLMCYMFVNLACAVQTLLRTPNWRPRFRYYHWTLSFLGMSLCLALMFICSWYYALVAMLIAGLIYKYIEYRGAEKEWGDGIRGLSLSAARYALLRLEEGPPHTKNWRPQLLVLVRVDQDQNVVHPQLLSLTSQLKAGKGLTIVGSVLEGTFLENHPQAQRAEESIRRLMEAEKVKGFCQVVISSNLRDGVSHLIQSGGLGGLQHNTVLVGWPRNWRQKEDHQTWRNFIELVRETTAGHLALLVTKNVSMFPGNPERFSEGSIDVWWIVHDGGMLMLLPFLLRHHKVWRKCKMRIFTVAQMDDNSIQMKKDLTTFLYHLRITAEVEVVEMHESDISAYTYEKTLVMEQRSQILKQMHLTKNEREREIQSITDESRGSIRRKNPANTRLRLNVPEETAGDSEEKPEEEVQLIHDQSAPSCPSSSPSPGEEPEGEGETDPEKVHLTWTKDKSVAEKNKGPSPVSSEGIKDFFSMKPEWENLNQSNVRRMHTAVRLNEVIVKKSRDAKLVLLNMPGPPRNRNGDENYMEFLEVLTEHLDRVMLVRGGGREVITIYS
# NCF1 inh – p47phox (human) inhibition; P14598; p47phox/p22phox peptide binding, fluorescence polarization, 2 h; inhibition, % at 24.7 µM; 220,000 tested, 0.53% active;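 active means inhibition above about 30%, limit read from the data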;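 further: 0% = p47phox with labelled peptide and 100% = labelled peptide alone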
# ROMK primary – modulates human ROMK potassium channel activity. Tet-inducible ROMK, thallium flux fluorescence; actives lie on both sides. B-score at 10 µM. 130,000 tested, 2% active. AID 1918;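 active means signal ratio slope over the read window, or its plate-corrected B-score, at least 3 SD from the plate mean, either direction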;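 further: B-score of the F/F0 ratio slope over 7 to 12 s after thallium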
# ROMK retest – retested hit modulating human ROMK potassium channel; normalized thallium flux (F/F0 slope) at 10 µM; 3,000 tested, 54% active; shares compounds with ROMK primary; ROMK thallium flux, fluorescence ratio; stronger effect = lower value;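 active means Flux at 10 µM at least 3 SD below or above vehicle control mean in one or both replicates; inconclusive means no clear call, values can overlap the other calls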
# The depositor's hits bear a star; i = inactive; ? = inconclusive; nt = not tested or not shown.
SMILES,14-3-3 Bad PPI,WT yeast gro inh,RBBP9 inh,KCC2 mod,NCF1 inh,ROMK primary,ROMK retest
CC1(CC(=O)N/N=C/c2cc([N+](=O)[O-])c(O)cc2O)OCCO1,-1,-13,2,-0.81,3,0.7,0.081
Cc1ccc(C)c(-n2nnnc2Sc2nnnn2-c2ccccc2)c1,-6,-42,-6,-1.2,-3,-4.6*,0.058*
Cc1ccc(NC(=S)N2CCCCC2CO)cc1C (stereo not drawn),3,8,5,0.2,nt,-0.25,nt
C=CCOCCN(CC)CC,-4,nt,4,-0.097,-3,nt,nt
O=C(Nc1nccs1)c1cc(Cl)nc2ccccc12,1,nt,-3,0.71,-3,nt,0.078
CSc1nc(C)cc(OCC(=O)N/N=C/c2ccccc2O)n1,-17,-14,-9,-0.26,-6,2.9*,0.081
Cc1c(Cl)cnc(NC(=O)COC(=O)c2ccc([N+](=O)[O-])s2)c1Cl,3,79,-3,0.024,22,nt,nt
COc1cc(/C=C2/CC/C(=C/c3ccc(O)c(OC)c3)C2=O)ccc1O,-4,nt,4,-3.2,-38,nt,0.051*
Cc1ccc(C(=O)N/C(=C\c2ccc(-c3ccc(Br)cc3)o2)C(=O)NCCCN(C)C)cc1,-11,3,-4,1.3,11,-3.7*,0.048*
Nc1ccc(CSc2ccc(Cl)cc2)cc1,3,33,1,-1.1,-4,-0.79,nt
COc1cc(CNCc2ccccn2)ccc1OCc1ccc(Cl)cc1,6,6,-5,-0.5,-7,nt,nt
Cc1ccc(C(=O)c2cc([N+](=O)[O-])ccc2N2CCCCC2)c(C)c1,-2,52,-8,0.84,-14,2.7*,0.083
CCN(CC)S(=O)(=O)c1ccc(N2CCOCC2)c(NC(=O)C23CC4CC(CC(Cl)(C4)C2)C3)c1,-22,0,-3,-0.089,-13,-3.5*,0.061*
c1ccc(CC2CCN(C3=Nc4cccc5cccc3c45)CC2)cc1,6,60,5,-0.92,-15,-4.4*,0.062*
COC(=O)c1cc(NC2c3ncccc3C(=O)N2Cc2ccccc2)cc(C(=O)OC)c1 (stereo not drawn),4,19,4,nt,15,-0.003,nt
CC(=O)Oc1oc(-c2ccccc2)nc1C=Nc1ccc(N(C)C)cc1,-7,nt,-5,-1.8,1,nt,0.06*
COc1cccc(/C=N/NC(=O)c2cc3c(OC)cccc3[nH]2)c1OC,-9,7,-7,-0.019,-41,nt,0.07
CCOc1ccc(-c2nc(C#N)c(NCc3ccco3)o2)cc1,2,-4,-1,nt,-7,0.67*,0.086
COc1ccc(C2CC(C)(c3ccc(OC)cc3)Nc3ccccc3N2)cc1 (stereo not drawn),4,nt,-4,0.93,3,nt,0.087
CC(=O)NCCOc1nc(N(C)C)nc(N2CCOCC2)n1,1,-3,-7,0.65,-3,0.59,nt
CCOC(=O)N1CCN(C(=O)C2CCCN(S(=O)(=O)c3cccnc3)C2)CC1 (stereo not drawn),7,-3,-5,nt,-6,nt,0.078
Oc1c(Br)cc(Br)cc1C=Nc1ccc2c(c1)OCO2,-4,16,-4,-0.51,-110,3.4*,0.11*
O=C(O)CCCN1C(=O)/C(=C/c2cn(-c3ccccc3)nc2-c2cccs2)SC1=S,68,7,-9,i,-79,-3.4*,?
O=C(NCCc1ccccc1F)C1CCCN1S(=O)(=O)c1ccc2ccccc2c1 (stereo not drawn),0,11,4,-2.2,-11,-3.5*,0.056*
COc1cc(NC(=O)CN2CCN(c3ccccc3O)CC2)c(C)cc1[N+](=O)[O-],-6,-9,0,0.012,-1,-4.4*,0.049*
SMILES,14-3-3 Bad PPI,WT yeast gro inh,RBBP9 inh,KCC2 mod,NCF1 inh,ROMK primary,ROMK retest
O=C(CC1=NCCNC(c2ccccc2)C1)c1ccccc1O (stereo not drawn),nt,nt,-4,0.86,1,-2.3*,?
O=C1C2C(c3cccc(/C=C/c4ccccc4)c3)CC=CC2C(c2ccc(C(F)(F)F)cc2)N1Cc1ccccc1 (stereo not drawn),-2,nt,nt,0.046,-6,nt,0.087
CCC(C)(C(=O)NC1CCCCC1)N(CC1CCCO1)C(=O)Cc1cccs1 (stereo not drawn),-21,-6,-7,0.91,28,-7.8*,0.075
CCCCN(CCCC)S(=O)(=O)c1ccc(NC(=O)Cc2cccs2)cc1,-10,5,-6,nt,-27,0.25,nt
CC(NC(=O)CSc1nnc(-c2cccc(S(=O)(=O)N3CCCCC3)c2)o1)C12CC3CC(CC(C3)C1)C2 (stereo not drawn),-2,9,-1,-0.4,-7,-3.8*,0.066*
O=C(CCC(=O)Nc1ccccc1)NNS(=O)(=O)c1ccccc1[N+](=O)[O-],-1,-3,-6,-0.074,2,0.44*,0.087
CCOC(=O)N1CCN(C(=O)COc2cccc3c2CCN(Cc2cccc(C)c2)C3=O)CC1,-4,-3,-7,-1.4,-9,nt,0.064*
O=C1c2ccccc2C(=O)N1CCCCN(C(=O)c1cc2ccccc2oc1=O)c1ccc(Cl)cc1,26,16,-1,-0.43,-13,-2.3*,0.077
O=C(c1cc2ccccc2oc1=O)N1CCN(Cc2ccc3c(c2)OCO3)CC1,2,-8,-9,nt,-10,nt,nt
CCCOC(=O)c1ccc(-c2ccc(C=O)o2)cc1,-11,2,0,-0.76,-16,0.013,nt
O=S(=O)(Nc1cc(Sc2ncn[nH]2)c(O)c2ccccc12)c1ccccc1,71*,24,8,-1.3,18,-4.3*,0.046*
CC(C)(C)n1ncc2c(=O)n(CC(=O)NCc3ccc(F)cc3)cnc21,2,-13,-2,-0.0083,-5,3.9*,0.084
Cc1cc(NC(=O)/C=C/C(=O)N(CC(=O)NC2CCCC2)c2cccc3ccccc23)no1,4,-4,-5,-0.78,-7,-4*,0.056*
O=C(NCc1ccccn1)C1CCN(S(=O)(=O)c2cc(Cl)ccc2Cl)CC1,-3,-8,1,0.42,-6,-0.12,nt
C/C(=N\NC1=N[C@H]2CS(=O)(=O)C[C@H]2S1)c1ccccc1,3,nt,-1,0.66,5,0.55,nt
O=C(c1ccccc1F)N1CCN(c2ccc([N+](=O)[O-])c(NCC3CCCO3)c2)CC1 (stereo not drawn),-2,-1,-6,-1.8,-6,-1.5,nt
CCOC(=O)C1CCCN(c2nc3ccccc3nc2C(C#N)C(=O)OC(C)COC)C1 (stereo not drawn),2,-9,0,-1.5,-9,-0.14,0.071
C[C@]12CC[C@@H]3c4ccc(O)cc4CC[C@H]3[C@@H]1CC[C@@H]2O,-2,-1,-11,0.3,4,nt,nt
COc1ccc(C(=O)CSc2nnc(-c3ccccc3)o2)cc1,-5,-10,-1,-2.2,-9,0.072,nt
Cc1c(CCOC(=O)CC23CC4CC(CC(C4)C2)C3)sc[n+]1CC(=O)c1ccccc1,-3,3,-7,1.1,-16,-6.1*,0.047*
